Experimental data published in ChEMBL document CHEMBL1817627, “Synergy-directed fractionation of botanical medicines: a case study with goldenseal (Hydrastis canadensis)” (2011).
Activity calls are given as the source filed them. No cut-off for these calls is given here.

Tests used:
[1] = target: T1, Quinolone resistance protein NorA (Staphylococcus aureus) (UniProt P0A0J7); test: Inhibition of wild type Staphylococcus aureus NCTC8325-4 NorA assessed as time taken to inhibit ethidium bromide efflux by measuring fluorescence at 100 uM relative to control
T1 sequence (whole entry): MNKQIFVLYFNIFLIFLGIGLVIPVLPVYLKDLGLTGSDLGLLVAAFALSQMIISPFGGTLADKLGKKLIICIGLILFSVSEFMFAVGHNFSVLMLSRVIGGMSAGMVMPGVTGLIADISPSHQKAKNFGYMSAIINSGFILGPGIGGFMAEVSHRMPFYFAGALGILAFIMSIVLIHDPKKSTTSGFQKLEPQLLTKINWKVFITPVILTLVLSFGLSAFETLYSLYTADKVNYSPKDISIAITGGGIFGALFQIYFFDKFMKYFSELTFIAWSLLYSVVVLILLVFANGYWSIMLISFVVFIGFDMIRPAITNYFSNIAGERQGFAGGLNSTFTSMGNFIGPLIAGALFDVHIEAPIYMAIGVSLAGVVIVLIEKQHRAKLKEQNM
In short: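 Cells grown in Mueller-Hinton broth to OD600 0.74, then loaded with ethidium bromide (25 μM) plus CCCP (100 μM) for 20 min at 20 °C with shaking. Diluted to OD600 0.40, pelleted and held on ice. Resuspended in fresh broth with 10% DMSO final and treatment at 100 μM final; CCCP is the control. Fluorescence (ex 530, em 600 nm) read every second for 300 s. Two-factor ANOVA versus vehicle at t = 300 s.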

Staphylococcus aureus [2] = test: Inhibition of Staphylococcus aureus K1758 NorA mutant assessed as inhibition of ethidium bromide efflux by measuring increase in fluorescence at 100 uM after 300 secs
Staphylococcus aureus [3] = test: Antimicrobial activity against Staphylococcus aureus; assay type: functional
In short: (§1)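 Broth microdilution MIC per CLSI guidelines. Single-colony S. aureus inoculum grown to log phase in Mueller-Hinton broth, adjusted by OD600 to 1.0×10^5 CFU/mL final. Medium contains 2% DMSO (vehicle, negative control); reserpine is the positive control. Triplicate wells, with bacteria-free wells for background subtraction. OD600 read after 20 hrs at 37 °C.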

Staphylococcus aureus [4] = test: Antimicrobial activity against wild-type Staphylococcus aureus NCTC8325-4; assay type: functional; in short: as §1
Staphylococcus aureus [5] = test: Antimicrobial activity against NorA efflux pump overexpressing Staphylococcus aureus K2378; assay type: functional
In short: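 S. aureus K2378 (norA overexpressing); single colony grown to log phase in Mueller-Hinton broth, adjusted by OD600 to 1.0×10^5 CFU/mL final; broth microdilution per CLSI in broth with 2% DMSO; triplicate wells plus bacteria-free background wells; OD600 read after 20 hrs at 37 °C; MIC = concentration with no significant difference (ANOVA) from vehicle control.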

Structure (SMILES) | TIME [1] [h] | inhibition (Staphylococcus aureus [2]) | MIC (Staphylococcus aureus [3]) [mg/L] | MIC (Staphylococcus aureus [4]) [mg/L] | MIC (Staphylococcus aureus [5]) [mg/L]
COc1cc(O)c2c(=O)cc(-c3ccc(O)cc3)oc2c1C | 0.0833 | inactive |  |  | 
COc1ccc2cc3[n+](cc2c1OC)CCc1cc2c(cc1-3)OCO2 [BERBERINE] |  |  | 150 | 150 | 300
N#CC(C#N)=NNc1cccc(Cl)c1 | 0.0833 | inactive |  |  | 
COc1cc2oc(-c3ccc(O)cc3)cc(=O)c2c(O)c1C [8-DEMETHYLSIDEROXYLIN] | 0.0833 | inactive |  |  | > 300
COc1c(C)c(O)c2c(=O)cc(-c3ccc(O)cc3)oc2c1C | 0.0833 | inactive |  |  | 
